One test relates to MCF7. Put plainly: Cytotoxicity against human MCF7 cells after 96 hrs by SRB assay. Format: functional, cell-based. The conditions noted are these: Homo sapiens, MCF7, 96 h; read-out: EC50. An outline of the steps:
(§1)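 Photometric sulforhodamine B read-out of antiproliferative effect after 96 h of continuous treatment; EC₅₀ values in µM, averaged from three independent experiments each run in triplicate; the assay cut-off is EC₅₀ > 30 µM. Human tumour lines are tested alongside nonmalignant mouse NIH 3T3 fibroblasts.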
In general terms: Sulforhodamine B stains cellular protein and so reports cell mass.
On to `C=C(C)[C@@H]1CC[C@]2(COC(=O)NCC)CC[C@]3(C)[C@H](CC[C@@H]4[C@@]5(C)CCC(=O)C(C)(C)[C@@H]5CC[C@]43C)[C@@H]12`, for which the EC50 (commonly the concentration at which the effect is half-maximal) was found to be 19.7 µM.

In the case of `C=C(C)[C@@H]1CC[C@]2(COC(=O)NCCCCCC)CC[C@]3(C)[C@H](CC[C@@H]4[C@@]5(C)CC[C@H](OC(C)=O)C(C)(C)[C@@H]5CC[C@]43C)[C@@H]12`, the EC50 is above 30 µM.

On to `C=C(C)[C@@H]1CC[C@]2(COC(=O)Nc3ccccc3)CC[C@]3(C)[C@H](CC[C@@H]4[C@@]5(C)CCC(=O)C(C)(C)[C@@H]5CC[C@]43C)[C@@H]12`, for which the EC50 was above 30 µM.

As for `C=C(C)[C@@H]1CC[C@]2(COC(=O)Nc3ccccc3)CC[C@]3(C)[C@H](CC[C@@H]4[C@@]5(C)CC[C@H](OC(C)=O)C(C)(C)[C@@H]5CC[C@]43C)[C@@H]12`, the EC50 was above 30 µM.

In a further test the test system is A549. Put plainly: Cytotoxicity against human A549 cells after 96 hrs by SRB assay. Format: functional, cell-based. The note with it: Homo sapiens, A549, 96 h; read-out: EC50. An outline of the steps: as §1
Take `C=C(C)[C@@H]1CC[C@]2(COC(=O)NCC)CC[C@]3(C)[C@H](CC[C@@H]4[C@@]5(C)CCC(=O)C(C)(C)[C@@H]5CC[C@]43C)[C@@H]12`: the EC50 was 20.3 µM.

As for `C=C(C)[C@@H]1CC[C@]2(COC(=O)NCCCCCC)CC[C@]3(C)[C@H](CC[C@@H]4[C@@]5(C)CC[C@H](OC(C)=O)C(C)(C)[C@@H]5CC[C@]43C)[C@@H]12`, the EC50 was above 30 µM.

As for `C=C(C)[C@@H]1CC[C@]2(COC(=O)Nc3ccccc3)CC[C@]3(C)[C@H](CC[C@@H]4[C@@]5(C)CCC(=O)C(C)(C)[C@@H]5CC[C@]43C)[C@@H]12`, the EC50 is above 30 µM.

Consider `C=C(C)[C@@H]1CC[C@]2(COC(=O)Nc3ccccc3)CC[C@]3(C)[C@H](CC[C@@H]4[C@@]5(C)CC[C@H](OC(C)=O)C(C)(C)[C@@H]5CC[C@]43C)[C@@H]12`, for which the EC50 is above 30 µM.

Another test relates to A2780. Put plainly: Cytotoxicity against human A2780 cells after 96 hrs by SRB assay. The note with it: Homo sapiens, A2780, 96 h; read-out: EC50. Format: functional, cell-based. An outline of the steps:
as §1
Consider `C=C(C)[C@@H]1CC[C@]2(COC(=O)NCC)CC[C@]3(C)[C@H](CC[C@@H]4[C@@]5(C)CCC(=O)C(C)(C)[C@@H]5CC[C@]43C)[C@@H]12`, for which the EC50 was found to be 8.3 µM.

For the compound `C=C(C)[C@@H]1CC[C@]2(COC(=O)NCCCCCC)CC[C@]3(C)[C@H](CC[C@@H]4[C@@]5(C)CC[C@H](OC(C)=O)C(C)(C)[C@@H]5CC[C@]43C)[C@@H]12`, the EC50 is above 30 µM.

With `C=C(C)[C@@H]1CC[C@]2(COC(=O)Nc3ccccc3)CC[C@]3(C)[C@H](CC[C@@H]4[C@@]5(C)CCC(=O)C(C)(C)[C@@H]5CC[C@]43C)[C@@H]12`, the concentration for a half-maximal effect (EC50) is above 30 µM.

Regarding `C=C(C)[C@@H]1CC[C@]2(COC(=O)Nc3ccccc3)CC[C@]3(C)[C@H](CC[C@@H]4[C@@]5(C)CC[C@H](OC(C)=O)C(C)(C)[C@@H]5CC[C@]43C)[C@@H]12`, the EC50 is above 30 µM.

The subject of a further test is HT-29. Put plainly: Cytotoxicity against human HT-29 cells after 96 hrs by SRB assay. Format: functional, cell-based. The conditions noted are these: HT-29, 96 h. The method in brief:
as §1
Regarding `C=C(C)[C@@H]1CC[C@]2(COC(=O)NCC)CC[C@]3(C)[C@H](CC[C@@H]4[C@@]5(C)CCC(=O)C(C)(C)[C@@H]5CC[C@]43C)[C@@H]12`, the EC50 worked out at 11.5 µM.

`C=C(C)[C@@H]1CC[C@]2(COC(=O)NCCCCCC)CC[C@]3(C)[C@H](CC[C@@H]4[C@@]5(C)CC[C@H](OC(C)=O)C(C)(C)[C@@H]5CC[C@]43C)[C@@H]12` gave an EC50 above 30 µM.

With `C=C(C)[C@@H]1CC[C@]2(COC(=O)Nc3ccccc3)CC[C@]3(C)[C@H](CC[C@@H]4[C@@]5(C)CCC(=O)C(C)(C)[C@@H]5CC[C@]43C)[C@@H]12`, the EC50 was above 30 µM.

On to `C=C(C)[C@@H]1CC[C@]2(COC(=O)Nc3ccccc3)CC[C@]3(C)[C@H](CC[C@@H]4[C@@]5(C)CC[C@H](OC(C)=O)C(C)(C)[C@@H]5CC[C@]43C)[C@@H]12`, for which the EC50 is above 30 µM.

Test system in the next test: not listed separately
Put plainly: Cytotoxicity against mouse NIH/3T3 cells after 96 hrs by SRB assay. Format: cell-based, NIH3T3. The note with it: Mus musculus, NIH3T3, 96 h; read-out: EC50. An outline of the steps: as §1
As to `C=C(C)[C@@H]1CC[C@]2(COC(=O)NCC)CC[C@]3(C)[C@H](CC[C@@H]4[C@@]5(C)CCC(=O)C(C)(C)[C@@H]5CC[C@]43C)[C@@H]12`, the EC50 worked out at 4.6 µM.

In the case of `C=C(C)[C@@H]1CC[C@]2(COC(=O)NCCCCCC)CC[C@]3(C)[C@H](CC[C@@H]4[C@@]5(C)CC[C@H](OC(C)=O)C(C)(C)[C@@H]5CC[C@]43C)[C@@H]12`, the EC50 is above 30 µM.

For `C=C(C)[C@@H]1CC[C@]2(COC(=O)Nc3ccccc3)CC[C@]3(C)[C@H](CC[C@@H]4[C@@]5(C)CCC(=O)C(C)(C)[C@@H]5CC[C@]43C)[C@@H]12`, the EC50 was above 30 µM.

Turning to `C=C(C)[C@@H]1CC[C@]2(COC(=O)Nc3ccccc3)CC[C@]3(C)[C@H](CC[C@@H]4[C@@]5(C)CC[C@H](OC(C)=O)C(C)(C)[C@@H]5CC[C@]43C)[C@@H]12`, the EC50 was above 30 µM.

Another test has as its system HeLa. Put plainly: Cytotoxicity against human HeLa cells after 96 hrs by SRB assay. Format: functional, cell-based.
Conditions: not given
The method in brief: as §1
`C=C(C)[C@@H]1CC[C@]2(COC(=O)NCC)CC[C@]3(C)[C@H](CC[C@@H]4[C@@]5(C)CCC(=O)C(C)(C)[C@@H]5CC[C@]43C)[C@@H]12` yielded an EC50 of 13.4 µM.

As for `C=C(C)[C@@H]1CC[C@]2(COC(=O)NCCCCCC)CC[C@]3(C)[C@H](CC[C@@H]4[C@@]5(C)CC[C@H](OC(C)=O)C(C)(C)[C@@H]5CC[C@]43C)[C@@H]12`, the EC50 was above 30 µM.

Take `C=C(C)[C@@H]1CC[C@]2(COC(=O)Nc3ccccc3)CC[C@]3(C)[C@H](CC[C@@H]4[C@@]5(C)CCC(=O)C(C)(C)[C@@H]5CC[C@]43C)[C@@H]12`: the EC50 is above 30 µM.

In turn, `C=C(C)[C@@H]1CC[C@]2(COC(=O)Nc3ccccc3)CC[C@]3(C)[C@H](CC[C@@H]4[C@@]5(C)CC[C@H](OC(C)=O)C(C)(C)[C@@H]5CC[C@]43C)[C@@H]12` had an EC50 above 30 µM.

Test system in a further test: not listed separately
Put plainly: Cytotoxicity against human 518A2 cells after 96 hrs by SRB assay. Format: functional, cell-based. The conditions noted are these: Homo sapiens, 518A2, 96 h; read-out: EC50. The method in brief:
as §1
Turning to `C=C(C)[C@@H]1CC[C@]2(COC(=O)NCC)CC[C@]3(C)[C@H](CC[C@@H]4[C@@]5(C)CCC(=O)C(C)(C)[C@@H]5CC[C@]43C)[C@@H]12`, the EC50 came out at 16.6 µM.

In the case of `C=C(C)[C@@H]1CC[C@]2(COC(=O)NCCCCCC)CC[C@]3(C)[C@H](CC[C@@H]4[C@@]5(C)CC[C@H](OC(C)=O)C(C)(C)[C@@H]5CC[C@]43C)[C@@H]12`, the EC50 is above 30 µM.

With `C=C(C)[C@@H]1CC[C@]2(COC(=O)Nc3ccccc3)CC[C@]3(C)[C@H](CC[C@@H]4[C@@]5(C)CCC(=O)C(C)(C)[C@@H]5CC[C@]43C)[C@@H]12`, the EC50 was above 30 µM.

For `C=C(C)[C@@H]1CC[C@]2(COC(=O)Nc3ccccc3)CC[C@]3(C)[C@H](CC[C@@H]4[C@@]5(C)CC[C@H](OC(C)=O)C(C)(C)[C@@H]5CC[C@]43C)[C@@H]12`, the EC50 is above 30 µM.

(Values after ChEMBL document CHEMBL3739286, “Betulinic acid derived hydroxamates and betulin derived carbamates are interesting scaffolds for the synthesis of novel cytotoxic compounds” (Eur J Med Chem, 2015).)
